# Screens as filed in PubChem BioAssay.
# CHO parental Ca = signal in parental CHO cells, OX1R antagonist counter-screen. parental CHO-K1, ATP-induced calcium, Fluo-8 fluorescence. inhibition, % at 5.6 µM. hit rate 0.63% among 330,000. AID 463079;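 active = inhibition above that plate's mean sample inhibition plus 3 SD, cut at about 26% in these data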;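 note: 0% = ATP-challenged DMSO wells and 100% = DMSO wells without ATP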
#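 Assay system – parental CHO cells · Reagent – ATP stimulus · Detection – intracellular calcium via Fluo-8 no-wash fluorescent dye · Evaluation – percent inhibition of ATP-evoked calcium rise, normalized to controls · Controls – ATP wells versus no-ATP DMSO wells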
# OX1R antag-1 = antagonists of human orexin 1 receptor; AID 434989; CHO/OX1R cells, Fluo-8 calcium fluorescence, orexin A; inhibition, % at 5 µM; hit rate 0.43% among 330,000; O43613;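 active = inhibition above its plate's threshold, mean inhibition of all tested compounds on the plate plus 3 SD, cut at about 37% in these data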;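 note: 0% = orexin A challenge wells and 100% = SB-334867-A antagonist wells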
# GPR7 antagonist = antagonists of human GPR7 (neuropeptides B/W receptor 1) | GPR7-expressing cells, fluorescence antagonist assay | P48145 | inhibition, % at 4.4 µM | hit rate 1.1% among 290,000; in the data active = inhibition above about 16%, passing the limit was not always enough;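 note: cells stimulated with the agonist NPW; 0% = agonist with vehicle and 100% = vehicle without agonist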
# Target sequence (P48145 whole entry, looked up): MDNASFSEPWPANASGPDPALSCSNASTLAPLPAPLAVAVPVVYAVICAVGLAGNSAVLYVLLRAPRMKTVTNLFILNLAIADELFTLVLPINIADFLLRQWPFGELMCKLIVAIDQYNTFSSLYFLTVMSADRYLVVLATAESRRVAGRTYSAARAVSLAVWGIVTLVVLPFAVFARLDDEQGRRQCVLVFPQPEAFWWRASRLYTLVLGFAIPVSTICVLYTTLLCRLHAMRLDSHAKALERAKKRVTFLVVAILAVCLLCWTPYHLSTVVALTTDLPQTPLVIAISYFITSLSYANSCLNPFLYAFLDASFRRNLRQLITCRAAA
# TAAR1 ag = agonists of human TAAR1. CHO RD-HGA16 TAAR1, Fluo-8 calcium fluorescence; vehicle wells 0%, saturating PEA agonist 100%. activation, % at 3 µM. hit rate 0.99% among 360,000. AID 624467;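 active = activation above the mean activation of all test compounds in the run plus 3 SD, cut at about 38% in these data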
# Target sequence (Q96RJ0 whole entry, looked up): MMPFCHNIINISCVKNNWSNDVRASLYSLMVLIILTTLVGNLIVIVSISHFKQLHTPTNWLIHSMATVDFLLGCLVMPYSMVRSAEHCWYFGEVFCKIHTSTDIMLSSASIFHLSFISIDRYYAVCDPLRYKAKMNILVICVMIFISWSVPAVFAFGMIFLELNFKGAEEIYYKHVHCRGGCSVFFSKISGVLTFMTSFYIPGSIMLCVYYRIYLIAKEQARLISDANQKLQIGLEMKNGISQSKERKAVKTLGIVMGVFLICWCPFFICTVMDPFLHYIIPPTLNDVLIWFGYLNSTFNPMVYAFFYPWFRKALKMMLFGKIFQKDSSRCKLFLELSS
#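 Test system: RD-HGA16 (CHO) cells co-expressing Gα16 and hTAAR1; dosing: one-point dosing at 3 µM (nominal); timing: 17-24 h seeding, 75 min 37 °C dye, 30 min RT; signal: kinetic Fluo-8 calcium fluorescence; read-out basis: % activation relative to PEA EC100 response; controls: DMSO and PEA EC100; replicates: n 1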
# TAAR1 antagonist = human TAAR1 antagonism; hit rate 1.5% among 360,000; CHO RD-HGA16 TAAR1, Fluo-8 calcium fluorescence, antagonist; Q96RJ0; inhibition, % at 3 µM;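 active = inhibition above a per-plate cutoff, the mean inhibition of test compounds on that plate plus 3 SD, cut at about 49% in these data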;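 note: 0% = DMSO plus EC80 beta-PEA response and 100% = DMSO alone without agonist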
#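 Test system: CHO RD-HGA16 cells bearing hTAAR1 | Reagent: β-PEA, EC80 | Compound dosing: 3 µM, single point | Schedule: Dye loading 75 min at 37 °C, then 30 min room temperature | Signal: Calcium fluorescence with Fluo-8 | Evaluation: Percent inhibition of PEA-evoked calcium signal, max/basal emission ratio | Control set: DMSO-only wells and EC80 β-PEA-stimulated wells | Repeats: Singlicate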
# OX1R antag-2 = antagonists of human orexin 1 receptor (OX1R). O43613. OX1R-expressing cells, FRET antagonist read-out. inhibition, % at 6.6 µM. hit rate 1.8% among 330,000; in the data active = inhibition mostly above about 38%, no sharp cut-off; inactive = mostly below about 40%;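 note: 0% = agonist challenge alone and 100% = reference antagonist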
# OX1R Fluo8 conf = OX1R (human) antagonism, confirmed | shares compounds with OX1R antag-1 | hit rate 38% among 1,100 | CHO/OX1R cells, orexin A calcium Fluo-8 fluorescence | inhibition, % at 5 µM; in the data active = inhibition above about 29%;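 note: 0% = agonist challenge alone and 100% = reference antagonist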
# CHO Ca counter = counter-screen: parental CHO calcium response change, triplicate; shares compounds with OX1R antag-1; parental CHO-K1, ATP-induced calcium, Fluo-8 fluorescence; inhibition, % at 5.6 µM; hit rate 9.3% among 1,100; AID 492965;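 active = inhibition above a per-plate limit, the mean inhibition of that plate's test compounds plus 3 SD, cut at about 25% in these data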;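 note: 0% = ATP challenge with DMSO and 100% = DMSO without ATP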
# The depositor's hits bear a star; nt = no result given. Shown are actives, neighbours in structure and some others; about 4.6% of the full set was active somewhere.
SMILES,CHO parental Ca,OX1R antag-1,GPR7 antagonist,TAAR1 ag,TAAR1 antagonist,OX1R antag-2,OX1R Fluo8 conf,CHO Ca counter
CCCCOC(=O)CCc1c(C)n[nH]c1C,-1.9,-10.5,-10.5,-0.6,-16.1,8.4,nt,nt
CCN(CC)S(=O)(=O)c1ccc(N2CCOCC2)c(NC(=O)c2[nH]c(C)c(C(C)=O)c2C)c1,-24.7,-20.7,nt,3.2,25.1,6.4,nt,nt
COc1ccc(CC2=C(O)c3ccccc3C(=O)C2=O)cc1,-3.8,-0.9,-3.7,-0.4,-9.7,33.6,nt,nt
O=c1[nH]nc(Cc2ccc(-c3ccccc3Cl)o2)c2ccccc12,23.8,46.9*,-15.2,18.4,0.9,64.3,4.5,-5.8
COc1ccccc1NS(=O)(=O)c1cc([N+](=O)[O-])ccc1N/N=C/c1c[nH]c2ccccc12,21.1,30.6,-0.7,12.2,53.9*,0.8,20.1,23.6
OC(CN1CCCCC1)Cn1c2ccccc2c2cc(Br)ccc21 (configuration not stated),10.6,37.3,34.8,16.2,15.1,13.5,14.4,-3.9
Cc1ccccc1OCCC(=O)Nc1cccc(S(=O)(=O)Nc2ccccc2Cl)c1,-4.7,45.3*,-7.7,6.8,41.1,58.0,25.8,-2.5
Cc1cccc(OCC(=O)Nc2ccncc2)c1C,25.7,24.7,-5.4,4.6,-4.3,5.2,16.3,51.1*
CCn1c(C)c(C)c2cc(C(=O)NCCCN3CCCCC3)ccc21,8.0,-15.5,-6.4,4.2,-9.8,9.0,nt,nt
CC(=O)N1c2ccc(S(=O)(=O)NCc3ccccc3Cl)cc2CC1C (configuration not stated),-3.0,-10.8,-9.2,2.1,-1.1,15.3,nt,nt
CCOC(=O)Cc1csc(NS(=O)(=O)c2cc(Cl)ccc2Cl)n1,-15.1,-27.9,-8.3,-1.7,6.6,-9.6,nt,nt
O=S(=O)(NCc1ccccc1)c1ccc(S(=O)(=O)N(Cc2ccccn2)C2CCCC2)cc1,-4.8,50.2*,0.0,4.1,22.2,33.3,15.7,-9.3
Cc1cc([N+](=O)[O-])ccc1NCc1ccccc1,18.0,49.6*,9.7,nt,nt,12.5,18.1,16.2
CC(C)c1ccccc1NC(=O)Cn1c(/C=C/c2ccccc2)nc2ccccc21,-15.1,-23.3,-8.8,nt,nt,8.8,nt,nt
CCOC(=O)c1ccc(NC(=O)c2cccc(S(=O)(=O)N3c4ccccc4CC3C)c2)s1 (configuration not stated),6.3,34.4,2.6,0.1,62.5*,50.9,26.5,25.2*
O=C(N/N=C/c1cccc(Oc2ccccc2)c1)c1ccc(O)cc1O,nt,nt,-11.9,-0.9,11.6,nt,nt,nt
COc1ccc(NC(=O)C[C@H]2C(=O)N(Cc3ccccc3)C[C@@H]2c2ccc(OC)cc2)cc1,nt,nt,nt,1.2,-8.2,nt,nt,nt
COc1ccc(-n2nnc3c(=O)n(Cc4cccc(C)c4)cnc32)cc1,-2.3,-6.5,5.8,8.4,14.7,9.1,nt,nt
O=C(COC(=O)/C=C/c1ccccc1)Nc1nnc(-c2ccccc2)o1,4.5,-3.4,nt,-1.3,2.6,21.0,nt,nt
Cc1cccc(C(=O)Nc2scc(-c3ccc(Br)cc3)c2C(=O)O)c1,-6.1,8.4,nt,5.1,2.0,17.4,nt,nt
NC(N)=NNC(=O)c1ccccc1Cl,5.7,3.5,-7.6,1.9,-7.3,14.8,nt,nt
CCN(CC)c1ccc(/C=c2/sc3nnc(-c4ccccc4C)n3c2=O)cc1,14.5,32.1,4.8,16.9,12.5,23.6,44.3*,40.2*
O=S(=O)(Nc1ccc(N2CCCCC2)cc1)c1ccccc1F,-13.8,-18.6,-19.3,-0.2,-13.4,5.8,nt,nt
O=C(Cn1nnc(-c2ccncc2)n1)NCCc1ccccc1,-8.4,-9.5,-10.2,13.8,4.2,13.3,nt,nt
CC(=O)Oc1ccc(N2C(=O)c3cccc4c([N+](=O)[O-])ccc(c34)C2=O)cc1,25.0,43.8*,19.5,1.7,10.1,29.6,34.6*,28.8*
SMILES,CHO parental Ca,OX1R antag-1,GPR7 antagonist,TAAR1 ag,TAAR1 antagonist,OX1R antag-2,OX1R Fluo8 conf,CHO Ca counter
CCN(CC)c1ccc2c(c1)oc(=O)c1c(Cl)cc(=O)oc12,16.4,28.5,-8.2,nt,nt,21.8,79.9*,56.0*
O=C(CCN1CCN(Cc2ccccc2)CC1)Nc1cccc(Br)c1,-14.2,-27.2,9.3,6.0,-7.1,16.1,nt,nt
CCC(Oc1ccccc1)C(=O)OCC(=O)Nc1sccc1C(N)=O (configuration not stated),0.5,43.8*,nt,11.0,23.4,13.4,17.1,17.6
COC(=O)c1ccc2c(c1)C(C)(C)C(/C=C/c1ccccc1O)=[N+]2C,20.6,33.5,15.5,24.4,35.7,31.5,56.9*,45.9*
CCN(c1ccccc1)S(=O)(=O)c1ccc(C(=O)N2CCOCC2)cc1,2.5,-13.2,nt,6.4,-18.4,3.2,nt,nt
CCOCCCNC(=O)c1c(N)n(-c2ccc3c(c2)OCO3)c2nc3ccccc3nc12,-13.3,-20.4,10.6,17.0,33.8,17.1,nt,nt
COc1ccc(Cl)cc1NC(=O)c1[nH]nc(OC)c1[N+](=O)[O-],9.8,104.6*,-16.9,3.6,-10.5,15.2,-0.9,-3.6
Cc1cc(Cl)ccc1OCC(=O)NNC(=O)c1cccs1,-20.7,-16.4,-13.2,0.5,-12.0,-3.1,nt,nt
Cc1csc2ncnc(N3CCN(C(=S)Nc4ccc(C(F)(F)F)cc4)CC3)c12,0.2,49.2*,-9.6,1.1,-41.5,44.7,22.1,44.7*
COC(=O)C(Cc1ccccc1)NC(=O)CCc1c[nH]c2ccccc12 (configuration not stated),4.5,39.0,30.7,1.6,18.5,10.3,37.4*,8.4
Cn1c(SCC(=O)Nc2sccc2C(N)=O)nc2ccccc2c1=O,-18.8,36.5,nt,10.9,-7.6,25.1,8.2,4.2
CC(C)(O)C(=O)NN(C(=O)c1ccccc1)c1ccc2ccccc2c1,-19.4,-33.0,8.8,nt,nt,17.5,nt,nt
CSc1ccccc1NC(=O)CN(C)C(=O)C(C)SCc1nc2sc(C)c(C)c2c(=O)[nH]1 (configuration not stated),nt,nt,nt,1.3,6.2,nt,nt,nt
Cc1cc([N+](=O)[O-])nn1CC(=O)N1CCOCC1,-6.9,-15.9,-3.0,8.5,-5.9,13.0,nt,nt
CC(=O)N1N=C(c2cccc(NS(C)(=O)=O)c2)CC1c1cccs1 (configuration not stated),-13.4,-15.3,-10.6,2.8,0.1,9.9,nt,nt
COc1ccc(/C=C2/SC(=S)N(Cc3ccccc3)C2=O)cc1O,nt,nt,-18.0,15.1,-44.3,nt,nt,nt
COc1cccc(NC(=O)Cn2nnc(C(=O)Nc3ccccc3)c2N)c1,-7.7,-10.5,-17.0,8.4,-9.8,8.4,nt,nt
Cc1ccc(NC(=O)NC(=O)COC(=O)c2ccc(O)cc2O)c(C)c1,nt,nt,nt,11.3,-4.4,nt,nt,nt
